Assay results reported in ChEMBL document CHEMBL1133674, “A peptide prodrug approach for improving bisphosphonate oral absorption” (J Med Chem, 2000).
Residues, ends and D or L forms follow the SMILES beside them.

Assays:
[1] = (§1) Basolateral to apical fluxes across Caco-2 cell monolayers at 37 degree celsius was studied.; format: ADME, organism-based; details: human, read-out: Permeability
In short: (§2)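 Caco-2 monolayers (passage 46-48) grown on collagen-coated polycarbonate Transwell filters, 21-25 days after seeding at 80 000 cells/cm2; TEER checked the day before. Transport run in HBSS with 25 mM Hepes, pH 7.4, at 37 °C with stirring. Receiver sampled at intervals up to 4 h, radioactivity counted by scintillation. Papp = dQ/dt·1/(AC0), computed separately for bisphosphonate and Pro-Phe parts; mean ± SD.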

[2] = Apical to basolateral fluxes across Caco-2 cell monolayers at 37 degree celsius was studied.; format: ADME, organism-based; details: human, read-out: Permeability; in short: as §2
Homo sapiens = species on record: Homo sapiens; experiment: as §1; format: ADME, organism-based; in short: as §2
[3] = Bioavailability by the ratios of 14C p.o. /14C i.v. accumulated in bone at 24 hr (dose 10 mg/kg p.o.); format: ADME, organism-based, Bone element; details: eutheria, in vivo, po
In short: (§3)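 Male Sabra rats, housed in metabolic cages, fasted overnight, dosed by stomach tube at 10 mg/kg bisphosphonate equivalent (n = 6). A 1 mg/kg iv jugular-cannula group served as reference. 14C in tibia or urine measured at 24 h by sample-oxidizer combustion and scintillation counting. F = (amount po × Div)/(amount iv × Dpo) × 100.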

[4] = Bioavailability by the ratios of 14C p.o. /14C i.v. accumulated in urine at 24 hr (dose 10 mg/kg p.o.); format: ADME, organism-based; details: eutheria, in vivo, po; in short: as §3
[5] = Inhibition of HAP formation, by the compound (1.0 mM) absorbed, was obtained in vitro studies.*: p<0.05; details: 1000 µM
In short: (§4)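 HAP precipitation was run with calcium 3.87 mM and phosphate 2.32 mM (Ca/PO4 1.67) in 0.05 M Tris, pH 7.4. Compound (0.1 or 1 mM) was dissolved in the phosphate solution. After 24 h incubation, filtrate calcium was measured by atomic absorption spectroscopy.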

[6] = Inhibition of HAP dissolution was determined […] at 0.24 mM concentration *: p<0.05; details: 240 µM
In short: (§5)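 Hydroxyapatite tablets (300 mg, 10 mm), wax-coated so that one face is exposed, were stirred overnight at 37 °C in drug solution (240 or 48 µM in Tris, pH 7.4). They were then moved to acetate buffer, pH 5, at 37 °C. Dissolved calcium was read by atomic absorption at timed points, with the medium replenished after each sample.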

[7] = (§6) Inhibition of HAP dissolution was determined […] at 0.048 mM concentration *: p<0.05; details: 48 µM; in short: as §5
[8] = Inhibition of HAP formation, by the compound (0.1 mM) absorbed, was obtained in vitro studies.*: p<0.05; details: 100 µM; in short: as §4
[9] = as §6; parameters: scale not given: the % may be the effect or the level left; details: 48 µM; in short: as §5
[10] = Inhibition of HAP dissolution was determined in […] at 0.24 mM concentration *: p<0.05; parameters: scale not given: the % may be the effect or the level left; details: 240 µM; in short: as §5

| SMILES | Papp B→A [1] [×10⁻⁶ cm/s] | Papp A→B [2] [×10⁻⁶ cm/s] | Permeability (Homo sapiens) [×10⁻⁶ cm/s] | Bioavailability [3] [%] | Bioavailability [4] [%] | Initial concentration [5] [%] | Inhibition [6] [%] | Inhibition [7] [%] | Initial concentration [8] [%] | Control [9] [%] | Control [10] [%] |
| --- | --- | --- | --- | --- | --- | --- | --- | --- | --- | --- | --- |
| O=C(O)[C@H](Cc1ccccc1)NC(=O)[C@@H]1CCCN1 (H-Pro-Phe-OH) | 1.14 | 2.29 | – | – | – | – | – | – | – | – | – |
| O=C(N[C@@H](Cc1ccccc1)C(=O)NCCC(O)(P(=O)(O)O)P(=O)(O)O)[C@@H]1CCCN1 (stereo in doubt; form 1) | – | 0.5 | 0.41 | – | – | – | – | – | – | – | – |
| O=C(N[C@@H](Cc1ccccc1)C(=O)NCCCC(O)(P(=O)(O)O)P(=O)(O)O)[C@@H]1CCCN1 (stereo in doubt; form 1) | – | 0.23 | 0.16 | 1.74 | 3.1 | – | – | – | – | – | – |
| O=C(N[C@@H](Cc1ccccc1)C(=O)NCCC(O)(P(=O)(O)O)P(=O)(O)O)[C@@H]1CCCN1 (stereo in doubt; form 2) | – | 0.11 | 0.09 | 1.65 | 3.17 | 40.5 | 59.1 | 79.4 | 83.8 | – | – |
| O=C(N[C@@H](Cc1ccccc1)C(=O)NCCCC(O)(P(=O)(O)O)P(=O)(O)O)[C@@H]1CCCN1 (stereo in doubt; form 2) | – | 1.03 | 0.55 | – | – | – | – | – | – | – | – |
| OC[C@@H](O)[C@@H](O)[C@H](O)[C@H](O)CO [MANNITOL] | 0.22 | 0.26 | – | – | – | – | – | – | – | – | – |
| NCCC(O)(P(=O)(O)O)P(=O)(O)O [PAMIDRONIC ACID] | 0.04 | 0.05 | – | 0.44 | 1.74 | 46.9 | – | – | 63.8 | 79.4 | 55.7 |
